Measurements reported in publication PMC3428732 (Analytical chemistry, 2012).
Square brackets hold non-standard residues; d marks the D form. Peptide text beside a SMILES is read from it. * marks the point of attachment. 6FAM = O=C1OC2(c3ccc(O)cc3Oc3cc(O)ccc32)c2cc(C(=O)*)ccc21; Phe(F5) = N[C@@H](Cc1c(F)c(F)c(F)c(F)c1F)C(=O)O; NMeR = CN[C@@H](CCCNC(=N)N)C(=O)O; NMeF = CN[C@@H](Cc1ccccc1)C(=O)O; βAla = NCCC(=O)O

What was measured:
PKBα kinase = PKBα kinase (Homo sapiens, UniProt P31749); test: in vitro kinase assay with purified PKBα; assay type: biochemical
Procedure, shortened: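 Active purified PKBα (6 nM) with N-terminally fluorescein-labelled peptide substrate (25 μM) at 30 °C. Buffer: 8 mM MOPS pH 7.0, 0.2 mM EDTA, 4 mM MgCl₂, 1 mM ATP. Aliquots were removed over time and stopped by heating at 90 °C for 4 min. Phosphorylation was quantified by CE-LIF. Triplicates used different enzyme aliquots on different days; mean ± SD.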

[1] = Peptide degradation in a HeLa cytosolic lysate; assay type: in vitro ADME, human; conditions: for half-life at 1 μM: human, HeLa cytosolic lysate
Procedure, shortened: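 Fluorescein-labelled peptide (1 μM) incubated at 37 °C with HeLa or LNCaP cytosolic lysate (3 mg mL⁻¹ total protein). Aliquots were quenched with HCl to 100 mM final; the 0 min point was acidified before peptide addition. Products were separated by CE-LIF, and fragments were identified by spiking in 250 nM standards. Initial rates were taken from the 0 and 5 min points, normalised to cytosolic protein (zmol pg⁻¹ s⁻¹). Triplicates used different lysates; mean ± SD.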

[2] = tested on: PKB activity in single LNCaP cells; test: Peptide phosphorylation in single LNCaP cells; assay type: cell-based, human; conditions: LNCaP cells pre-incubated with 500 nM wortmannin (10 min), then loaded with VI-B, 5 min; n = 10

Chain of PKBα kinase (P31749 whole entry): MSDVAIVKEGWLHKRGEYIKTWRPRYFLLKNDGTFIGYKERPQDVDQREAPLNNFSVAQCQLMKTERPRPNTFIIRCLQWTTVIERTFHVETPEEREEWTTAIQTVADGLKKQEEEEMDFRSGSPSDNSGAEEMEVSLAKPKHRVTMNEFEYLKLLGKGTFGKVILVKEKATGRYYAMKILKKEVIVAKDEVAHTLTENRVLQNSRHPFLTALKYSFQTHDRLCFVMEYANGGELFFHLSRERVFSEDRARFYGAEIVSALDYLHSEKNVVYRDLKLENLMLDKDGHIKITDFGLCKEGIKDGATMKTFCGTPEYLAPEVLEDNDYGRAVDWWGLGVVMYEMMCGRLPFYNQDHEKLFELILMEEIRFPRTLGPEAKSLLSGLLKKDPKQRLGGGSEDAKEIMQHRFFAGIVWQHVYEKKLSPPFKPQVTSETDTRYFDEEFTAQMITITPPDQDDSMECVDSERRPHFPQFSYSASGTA

| Structure (SMILES) | half-life at 1 μM [1] [min] | other results |
| --- | --- | --- |
| C[C@H](NC(=O)[C@H](Cc1ccccc1)NC(=O)[C@@H](NC(=O)[C@H](Cc1ccccc1)NC(=O)[C@H](C)NC(=O)[C@H](CCCNC(=N)N)N(C)C(=O)[C@@H]1CCCN1C(=O)[C@H](CCCNC(=N)N)NC(=O)CNC(=O)c1ccc2c(c1)C1(OC2=O)c2ccc(O)cc2Oc2cc(O)ccc21)[C@@H](C)O)C(=O)N[C@@H](CCC(=O)O)C(=O)NCC(N)=O [IV-D, 6FAM-GRP-MeArg-A-FTFAEG] (6FAM-GRP[NMeR]AFTFAEG-NH2) | 14 | fold faster t50%P than peptide III-B (PKBα kinase): over 30 X |
| C[C@H](NC(=O)[C@H](Cc1c(F)c(F)c(F)c(F)c1F)NC(=O)[C@@H](NC(=O)[C@H](Cc1ccccc1)NC(=O)[C@H](C)NC(=O)[C@H](CCCNC(=N)N)N(C)C(=O)[C@@H]1CCCN1C(=O)[C@H](CCCNC(=N)N)NC(=O)CNC(=O)c1ccc2c(c1)C1(OC2=O)c2ccc(O)cc2Oc2cc(O)ccc21)[C@@H](C)O)C(=O)N[C@@H](CCC(=O)O)C(=O)NCC(N)=O [V-A, 6FAM-GRP-MeArg-AFT-Phe(F5)-AEG] (6FAM-GRP[NMeR]AFT[Phe(F5)]AEG-NH2) | 88 |  |
| C[C@H](NC(=O)[C@H](CCCNC(=N)N)N(C)C(=O)[C@@H]1CCCN1C(=O)[C@H](CCCNC(=N)N)NC(=O)CNC(=O)c1ccc2c(c1)C1(OC2=O)c2ccc(O)cc2Oc2cc(O)ccc21)C(=O)N[C@@H](Cc1ccccc1)C(=O)N[C@H](C(=O)N[C@@H](Cc1ccccc1)C(=O)N[C@H](C)C(=O)N[C@@H](CCC(=O)O)C(=O)NCC(N)=O)[C@@H](C)O [V-B, 6FAM-GRP-MeArg-AFTF-DAla-EG] (6FAM-GRP[NMeR]AFTF[dA]EG-NH2) | 895 | fold greater t1/2 than peptide IV-D ([1]; HeLa lysate): over 60 X |
| COC[C@H]1OC(=O)c2coc3c2[C@@]1(C)C1=C(C3=O)[C@@H]2CCC(=O)[C@@]2(C)C[C@H]1OC(C)=O [wortmannin, Wortmannin] |  | formation of phosphorylated product of VI-B [2]: 13% ± 12% |
| C[C@H](NC(=O)[C@H](Cc1ccccc1)NC(=O)[C@@H](NC(=O)[C@H](CCC(=O)O)NC(=O)[C@H](C)NC(=O)[C@H](CCCNC(=N)N)N(C)C(=O)[C@@H]1CCCN1C(=O)[C@H](CCCNC(=N)N)NC(=O)CNC(=O)c1ccc2c(c1)C1(OC2=O)c2ccc(O)cc2Oc2cc(O)ccc21)[C@@H](C)O)C(=O)N[C@@H](CCC(=O)O)C(=O)NCC(N)=O [IV-C, 6FAM-GRP-MeArg-A-Glu-TFAEG] (6FAM-GRP[NMeR]AETFAEG-NH2) | 37 |  |
| C[C@H](NC(=O)[C@H](Cc1ccccc1)NC(=O)[C@@H](NC(=O)[C@H](Cc1ccccc1)N(C)C(=O)[C@H](C)NC(=O)[C@H](CCCNC(=N)N)N(C)C(=O)[C@@H]1CCCN1C(=O)[C@H](CCCNC(=N)N)NC(=O)CNC(=O)c1ccc2c(c1)C1(OC2=O)c2ccc(O)cc2Oc2cc(O)ccc21)[C@@H](C)O)C(=O)N[C@@H](CCC(=O)O)C(=O)NCC(N)=O [IV-E, 6FAM-GRP-MeArg-A-MePhe-TFAEG] (6FAM-GRP[NMeR]A[NMeF]TFAEG-NH2) | 2 |  |

Further lines, with some results ahead:

| half-life at 1 μM [1] [min] | Structure (SMILES) | other results |
| --- | --- | --- |
| 32 | C[C@H](NC(=O)[C@H](Cc1ccccc1)NC(=O)[C@@H](NC(=O)[C@@H](C)NC(=O)[C@H](C)NC(=O)[C@H](CCCNC(=N)N)N(C)C(=O)[C@@H]1CCCN1C(=O)[C@H](CCCNC(=N)N)NC(=O)CNC(=O)c1ccc2c(c1)C1(OC2=O)c2ccc(O)cc2Oc2cc(O)ccc21)[C@@H](C)O)C(=O)N[C@@H](CCC(=O)O)C(=O)NCC(N)=O [IV-B, 6FAM-GRP-MeArg-A-DAla-TFAEG] (6FAM-GRP[NMeR]A[dA]TFAEG-NH2) |  |
| 2 | C[C@H](NC(=O)[C@H](C)NC(=O)[C@H](CCCNC(=N)N)N(C)C(=O)[C@@H]1CCCN1C(=O)[C@H](CCCNC(=N)N)NC(=O)CNC(=O)c1ccc2c(c1)C1(OC2=O)c2ccc(O)cc2Oc2cc(O)ccc21)C(=O)N[C@H](C(=O)N[C@@H](Cc1ccccc1)C(=O)N[C@@H](C)C(=O)N[C@@H](CCC(=O)O)C(=O)NCC(N)=O)[C@@H](C)O [III-B, 6FAM-GRP-MeArg-AATFAEG] (6FAM-GRP[NMeR]AATFAEG-NH2) | fold longer t50%P than peptide I (PKBα kinase): more than 50 X; 6-residue fragment (alanine-threonine bond hydrolysis), % of all peptide present ([1]; HeLa lysate, within 15 min): 92% |
| 17 | C[C@H](NC(=O)[C@H](C)NC(=O)[C@@H](CCCNC(=N)N)NC(=O)[C@@H]1CCCN1C(=O)[C@H](CCCNC(=N)N)NC(=O)CNC(=O)c1ccc2c(c1)C1(OC2=O)c2ccc(O)cc2Oc2cc(O)ccc21)C(=O)N[C@H](C(=O)N[C@@H](Cc1ccccc1)C(=O)N[C@@H](C)C(=O)N[C@@H](CCC(=O)O)C(=O)NCC(N)=O)[C@@H](C)O [III-D, 6FAM-GRP-DArg-AATFAEG] (6FAM-GRP[dR]AATFAEG-NH2) |  |
| 14 | C[C@H](NC(=O)[C@H](Cc1ccccc1)NC(=O)[C@@H](NC(=O)CCNC(=O)[C@H](C)NC(=O)[C@H](CCCNC(=N)N)N(C)C(=O)[C@@H]1CCCN1C(=O)[C@H](CCCNC(=N)N)NC(=O)CNC(=O)c1ccc2c(c1)C1(OC2=O)c2ccc(O)cc2Oc2cc(O)ccc21)[C@@H](C)O)C(=O)N[C@@H](CCC(=O)O)C(=O)NCC(N)=O [IV-A, 6FAM-GRP-MeArg-A-βAla-TFAEG] (6FAM-GRP[NMeR]A[βAla]TFAEG-NH2) |  |
